Measurements from ChEMBL document CHEMBL3352270, “Antimalarial activity of abietane ferruginol analogues possessing a phthalimide group” (Bioorg Med Chem Lett, 2014).
≈ marks a conversion by molar mass, not a printed value.

Key:
Plasmodium falciparum [1] = assay: microbe, parasite or virus in culture; type: functional, organism-based; conditions: 3D7, 72 h
HEK293 = assay: Cytotoxicity against HEK293 cells; type: functional, cell-based; conditions: Homo sapiens
Raji = assay: Cytotoxicity against human Raji cells; type: functional, cell-based
HepG2 = assay: Cytotoxicity against human HepG2 cells; type: functional, cell-based
Plasmodium falciparum [2] = assay: microbe, parasite or virus in culture; type: functional, organism-based; conditions: K1, 72 h
BJ = assay: Cytotoxicity against human BJ cells; type: ADME, cell-based
[3] = Selectivity index, ratio of cytotoxic EC50 against human cells to EC50 for Plasmodium falciparum 3D7; conditions: human cells (cell line not named)
[4] = Selectivity index, ratio of cytotoxic EC50 against human cells to EC50 for Plasmodium falciparum K1; conditions: human cells (cell line not named)
[5] = Selectivity index, ratio of cytotoxicity against CHO cells to IC50 for Plasmodium falciparum K1; type: toxicity, cell-based; conditions: hamster, read-out: Selectivity Index
[6] = Selectivity index, ratio of cytotoxicity against human HepG2 cells to IC50 for Plasmodium falciparum K1; type: toxicity, cell-based; conditions: read-out: Selectivity Index
[7] = Selectivity index, ratio of cytotoxicity against rat L6 cells to IC50 for Plasmodium falciparum K1; type: toxicity, cell-based; conditions: read-out: Selectivity Index
Plasmodium falciparum [8] = assay: Antimalarial activity against Plasmodium falciparum K1; type: functional, organism-based
Procedure, shortened: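 Chloroquine-resistant K1 strain of P. falciparum; […].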

Plasmodium falciparum [9] = assay: Antimalarial activity against chloroquine-sensitive Plasmodium falciparum D6; type: functional, organism-based
[10] = Selectivity index, ratio of cytotoxicity against CHO cells to IC50 for Plasmodium falciparum D10; type: toxicity, cell-based; conditions: hamster, read-out: Selectivity Index
Plasmodium falciparum [11] = assay: Antimalarial activity against chloroquine-resistant Plasmodium falciparum W2; type: functional, organism-based
Plasmodium falciparum [12] = assay: Antimalarial activity against Plasmodium falciparum D10; type: functional
Plasmodium falciparum [13] = assay: Antimalarial activity against chloroquine-resistant Plasmodium falciparum K1; type: functional, organism-based
[14] = Selectivity index, ratio of cytotoxicity against human HepG2 cells to IC50 for Plasmodium falciparum D10; type: toxicity, cell-based; conditions: read-out: Selectivity Index
Plasmodium falciparum [15] = assay: Antimalarial activity against Plasmodium falciparum D6; type: functional, organism-based

Compound | EC50 (Plasmodium falciparum [1]) | EC50 (HEK293) | EC50 (Raji) | EC50 (HepG2) | EC50 (Plasmodium falciparum [2]) | EC50 (BJ) | selectivity ratio [3] | selectivity ratio [4] | selectivity ratio [5] | selectivity ratio [6] | selectivity ratio [7] | IC50 (Plasmodium falciparum [8]) | IC50 (Plasmodium falciparum [9]) | selectivity ratio [10] | IC50 (Plasmodium falciparum [11]) | IC50 (Plasmodium falciparum [12]) | IC50 (Plasmodium falciparum [13]) | selectivity ratio [14] | IC50 (Plasmodium falciparum [15])
CC(C)c1ccc2c(c1)CC[C@H]1[C@](C)(CN3C(=O)c4ccccc4C3=O)CCC[C@]21C | 1.36 µM | > 25 µM | > 25 µM | > 25 µM | 15 µM | > 25 µM | > 18.4 | – | – | – | – | – | – | – | – | – | – | – | –
CC(=O)c1cc2c(cc1C(C)C)CC[C@H]1[C@](C)(CN3C(=O)c4ccccc4C3=O)CCC[C@]21C | 0.086 µM | > 25 µM | > 25 µM | > 25 µM | 0.201 µM | > 25 µM | > 290 | > 124 | – | – | – | – | – | – | – | – | – | – | –
CC(=O)Oc1cc2c(cc1C(C)C)CC[C@H]1[C@](C)(CN3C(=O)c4ccccc4C3=O)CCC[C@]21C | 2.09 µM | > 25 µM | > 25 µM | > 25 µM | 15 µM | > 25 µM | > 12 | – | – | – | – | – | – | – | – | – | – | – | –
CC(C)c1cc2c(cc1O)[C@@]1(C)CCC[C@@](C)(CN3C(=O)c4ccccc4C3=O)[C@@H]1CC2 | 15 µM | > 25 µM | > 25 µM | > 25 µM | 4 µM | > 25 µM | – | > 6.3 | – | – | – | – | – | – | – | – | – | – | –
CC(C)c1cc2c(cc1O)[C@@]1(C)CCC[C@@](C)(CN)[C@@H]1CC2 | 6.67 µM | > 25 µM | > 25 µM | > 25 µM | 15 µM | 17.4 µM | 2.6 | – | – | – | – | – | – | – | – | – | – | – | –
CC(C)c1cc2c(cc1O)[C@@]1(C)CCC[C@@](C)(CN3C(=O)c4c(Cl)c(Cl)c(Cl)c(Cl)c4C3=O)[C@@H]1CC2 | 15 µM | > 25 µM | > 25 µM | > 25 µM | 15 µM | > 25 µM | – | – | – | – | – | – | – | – | – | – | – | – | –
CC(=O)Oc1cc2c(cc1C(C)C)CC[C@H]1[C@](C)(CN3C(=O)c4c(Cl)c(Cl)c(Cl)c(Cl)c4C3=O)CCC[C@]21C | 15 µM | > 25 µM | > 25 µM | > 25 µM | 15 µM | > 25 µM | – | – | – | – | – | – | – | – | – | – | – | – | –
CC(=O)Oc1cc2c(cc1C(C)C)C(=O)C[C@H]1[C@](C)(CN3C(=O)c4c(Cl)c(Cl)c(Cl)c(Cl)c4C3=O)CCC[C@]21C | 15 µM | > 25 µM | > 25 µM | > 25 µM | 15 µM | > 25 µM | – | – | – | – | – | – | – | – | – | – | – | – | –
CC(=O)Oc1cc2c(cc1C(C)C)/C(=N/NS(=O)(=O)c1ccc(C)cc1)C[C@H]1[C@](C)(CN3C(=O)c4c(Cl)c(Cl)c(Cl)c(Cl)c4C3=O)CCC[C@]21C | 15 µM | > 25 µM | > 25 µM | > 25 µM | 15 µM | > 25 µM | – | – | – | – | – | – | – | – | – | – | – | – | –
CC(C)c1cc2c(cc1O)[C@@]1(C)CCC[C@@](C)(C=O)[C@@H]1CC2 [18-OXOFERRUGINOL] | 15 µM | > 25 µM | > 25 µM | > 25 µM | 15 µM | > 25 µM | – | – | – | – | – | – | – | – | – | – | – | – | –
CCN(CC)CCCC(C)Nc1ccnc2cc(Cl)ccc12 (stereo not given) [CHLOROQUINE] | 0.023 µM | > 25 µM | > 25 µM | > 25 µM | 0.69 µM | > 25 µM | – | – | – | – | – | – | – | – | – | – | – | – | –
CC(C)c1cc2c(cc1O)[C@@]1(C)CCCC(C)(C)[C@@H]1CC2 [FERRUGINOL] | 2.47 µM | > 25 µM | 11.5 µM | > 25 µM | 1.33 µM | 19.6 µM | 4.6 | 8.6 | > 65 | > 65 | 15.6 | < 1 µg/mL | 4.2 µg/mL (≈ 14.7 µM) | > 65 | 3.5 µg/mL (≈ 12.2 µM) | < 1 µg/mL | 0.9 µM | > 65 | 1.95 µg/mL (≈ 6.81 µM)
CC(C)=CCC[C@]1(C)C=Cc2c(O)c3c(c(CC=C(C)C)c2O1)O[C@]12C(=C[C@@H]4C[C@H]1C(C)(C)O[C@@]2(C/C=C(/C)C(=O)O)C4=O)C3=O [GAMBOGIC ACID] | – | 0.21 µM | 0.24 µM | < 2 µM | – | 0.21 µM | – | – | – | – | – | – | – | – | – | – | – | – | –
